By IC50 is commonly meant the concentration needed to halve the response being measured. Broadly, the Kd is the equilibrium constant for the complex coming apart. A high value points to a looser complex. For orientation: EC50 means the concentration that produces a half-maximal response. Higher therefore signals weaker potency.

We go through 33 molecules from ChEMBL document CHEMBL1145604, “Fragment-based discovery of hepatitis C virus NS5b RNA polymerase inhibitors” (Bioorg Med Chem Lett, 2008).

Test [1] can be described thus: Inhibition of HCV NS5b RNA polymerase assessed as [3H]UTP incorporation into RNA. Also on record: species or system Hepacivirus hominis. In short, it runs like this:
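NS5B570n-BK (200 nM) with poly-A:oligo U₁₆ template:primer (8.4 µg/mL), 2.1 µCi tritiated UTP, 1 µM ATP, CTP, GTP in 40 mM Tris-HCl pH 8.0, NaCl, 4 mM DTT, 4 mM MgCl₂; compound serially diluted in DMSO. 2 h at 30 °C, TCA stop, filtration, scintillation counting. IC50 from duplicate means.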

A short description of test [2]: Binding affinity to HCV NS5b RNA polymerase by SPR assay. Further details: species or system Hepacivirus hominis. (Surface plasmon resonance follows binding to a sensor surface in real time, without labels.)
In a further test the test system is Hepatitis C virus. Put plainly: Antiviral activity against Hepatitis C virus by replicon assay. Format: functional, organism-based, Hepacivirus hominis. A general note: Replicon systems follow genome replication, usually without infectious particles.

Regarding `C[C@@H]1C[C@H](C)CN(C(=O)c2cc(Br)ccc2NS(C)(=O)=O)C1`, the IC50 in test [1] worked out at 7.5 µM.

Take `Nc1ccc(Br)cc1C(=O)N1CCCCC1`: the 50% inhibitory concentration (IC50) in test [1] was greater than 500 µM.

For `Nc1ccc(Br)cc1C(=O)N1CCOCC1`, the IC50 in test [1] was greater than 500 µM.

Regarding `C[C@@H]1C[C@H](C)CN(C(=O)c2cc(Br)ccc2NC(=O)CCC(=O)c2cccs2)C1`, the IC50 in test [1] was found to be 0.44 µM. This molecule showed an equilibrium dissociation constant (Kd) in test [2] of 0.97 µM. The molecule further came in with an EC50 in the test with Hepatitis C virus of 4.3 µM.

Regarding `Nc1ccc(Br)cc1C(=O)NCc1ccccc1`, in test [1], the IC50 is greater than 500 µM.

For `Nc1ccc(Br)cc1C(=O)Nc1ccccc1Cl`, the IC50 in test [1] came out at 178 µM.

As to `C[C@@H]1C[C@H](C)CN(C(=O)c2cc(Br)ccc2NC(=O)CC(=O)N(C)C)C1`, the IC50 in test [1] was 11 µM.

With `CC(=O)Nc1ccc(Br)cc1C(=O)N1C[C@H](C)C[C@H](C)C1`, in test [1], the IC50 came out at 11 µM. Binding in test [2] was put at a Kd of 1.7 µM.

Consider `COC(=O)CCC(=O)Nc1ccc(Br)cc1C(=O)N1C[C@H](C)C[C@H](C)C1`, for which, in test [1], the IC50 was 2.1 µM.

With `C[C@@H]1C[C@H](C)CN(C(=O)c2cc(Br)ccc2NC(=O)CCC(=O)O)C1`, the IC50 in test [1] came to 1 µM. The response with Hepatitis C virus was half-maximal at 22.8 µM (EC50).

`C[C@@H]1C[C@H](C)CN(C(=O)c2cc(Br)ccc2NC(=O)[C@@H]2C[C@@H](O)CN2C(=O)c2ccco2)C1`: the half-inhibitory concentration (IC50) in test [1] was determined as 1.03 µM. The same molecule gave a dissociation constant Kd in test [2] of 0.15 µM. In the test with Hepatitis C virus, this molecule showed a half-maximal effective concentration (EC50) of 3.7 µM.

In the case of `C[C@@H]1C[C@H](C)CN(C(=O)c2cc(Br)ccc2NC(=O)[C@@H]2CCCN2C(=O)c2cccnc2)C1`, the IC50 in test [1] was determined as 0.35 µM. In test [2], binding was put at a Kd of 1.28 µM. For the same molecule, the EC50 in the test on Hepatitis C virus came out at 12.9 µM.

Regarding `C[C@@H]1C[C@H](C)CN(C(=O)c2cc(Br)ccc2NC(=O)CCC(N)=O)C1`, the IC50 in test [1] amounted to 4.3 µM. For the same molecule, the dissociation constant (Kd) in test [2] stood at 9.4 µM.

Consider `C[C@@H]1C[C@H](C)CN(C(=O)c2cc(Br)ccc2NC(=O)CCCC(=O)O)C1`, for which, in test [1], the IC50 is 9 µM.

Turning to `C[C@@H]1C[C@H](C)CN(C(=O)c2cc(Br)ccc2NC(=O)CNC(=O)c2cccnc2)C1`, the IC50 in test [1] was 0.43 µM. Also, binding in test [2] was put at a Kd of 0.57 µM. Also, the EC50 in the test with Hepatitis C virus was 5.7 µM.

Regarding `CC1CCCN(C(=O)c2cc(Br)ccc2N)C1` (stereo not given), the IC50 in test [1] worked out at 170 µM. This molecule registered a Kd in test [2] of 192 µM.

Consider `Cc1cc(CNC(=O)Nc2ccc(Br)cc2C(=O)N2C[C@H](C)C[C@H](C)C2)nn1C`, for which, in test [1], the concentration for half-maximal inhibition (IC50) came out at 0.17 µM. This molecule also had a Kd in test [2] of 0.37 µM. This molecule also displayed an EC50 in the test with Hepatitis C virus of 4.6 µM.

As for `C[C@@H]1C[C@H](C)CN(C(=O)c2cc(Br)ccc2NC(=O)CNC(=O)c2ccccc2)C1`, the IC50 in test [1] came to 0.13 µM. In test [2], this molecule came in with a Kd of 0.54 µM. Also, a half-maximal effect in the test on Hepatitis C virus (EC50) was put at 5.5 µM.

With `Nc1ccc(Br)cc1C(=O)N1CCc2ccccc2C1`, in test [1], the IC50 stood at 132 µM. The Kd in test [2] stood at 210 µM.

Consider `C[C@@H]1C[C@H](C)CN(C(=O)c2cc(Br)ccc2NC(=O)CCC(=O)c2cccnc2)C1`, for which the IC50 in test [1] was found to be 0.59 µM. The Kd in test [2] is 1.04 µM. In addition, the midpoint of the response with Hepatitis C virus, the EC50, lay at 7.9 µM.

With `O=C(O)CCC(=O)Nc1ccc(Br)cc1C(=O)NCC1CCCCC1`, the IC50 in test [1] is greater than 500 µM.

On to `C[C@@H]1C[C@H](C)CN(C(=O)c2cc(Br)ccc2NC(=O)CCC(=O)N2CCOCC2)C1`, for which the IC50 in test [1] was 0.25 µM. Further, in the test with Hepatitis C virus, the EC50 was determined as 7.4 µM.

For the molecule `C[C@@H]1C[C@H](C)CN(C(=O)c2cc(Br)ccc2N)C1`, in test [1], the IC50 was 17 µM.

Take `C[C@@H]1C[C@H](C)CN(C(=O)c2cc(Br)ccc2NC(=O)CNC(=O)c2ccco2)C1`: the IC50 in test [1] came to 0.25 µM. In test [2], this molecule came in with a Kd of 1.02 µM. Besides, the EC50 with Hepatitis C virus was determined as 8.7 µM.

Regarding `C[C@@H]1CN(C(=O)c2cc(Br)ccc2N)C[C@H](C)O1`, the IC50 in test [1] came out at 190 µM. This molecule had a Kd in test [2] of 36 µM.

As for `C[C@@H]1C[C@H](C)CN(C(=O)c2cc(Br)ccc2NC(=O)CCC(=O)c2ccccn2)C1`, the IC50 in test [1] amounted to 0.54 µM. Besides, in test [2], the Kd worked out at 1.85 µM.

Regarding `CC(C)NC(=O)c1cc(Br)ccc1NC(=O)CCC(=O)O`, in test [1], the IC50 was greater than 500 µM.

Consider `C[C@@H]1C[C@H](C)CN(C(=O)c2cc(Br)ccc2NC(=O)NCc2ccc(N(C)C)cc2)C1`, for which, in test [1], the half-maximal inhibitory concentration (IC50) stood at 1 µM. Further, in test [2], the Kd is 0.8 µM. This molecule showed a 50% effective concentration (EC50) in the test with Hepatitis C virus of 4.9 µM.

For `C[C@@H]1C[C@H](C)CN(C(=O)c2cc(Br)ccc2NC(=O)NCC(=O)N(C)C)C1`, the IC50 in test [1] is 0.6 µM. The same molecule had a Kd in test [2] of 0.46 µM. For the same molecule, the EC50 in the test on Hepatitis C virus was 5.6 µM.

In the case of `C[C@@H]1C[C@H](C)CN(C(=O)c2cc(Br)ccc2NC(=O)CCC(=O)N(C)C)C1`, the IC50 in test [1] came to 0.4 µM. Also, in test [2], the affinity, expressed as Kd, was 0.3 µM. Moreover, a half-maximal response in the test on Hepatitis C virus (EC50) required 6.1 µM.

`Cc1cnc(CNC(=O)Nc2ccc(Br)cc2C(=O)N2C[C@H](C)C[C@H](C)C2)cn1`: in test [1], the IC50 came to 0.36 µM. In test [2], this molecule showed a dissociation constant Kd of 0.35 µM. The molecule further displayed a concentration giving a half-maximal response (EC50) in the test on Hepatitis C virus of 6.9 µM.

For `O=C(O)CCC(=O)Nc1ccc(Br)cc1C(=O)N1CCSCC1`, the IC50 in test [1] came to 533 µM.

With `Nc1ccc(Br)cc1C(=O)N1CCCC1`, the IC50 in test [1] was greater than 500 µM.
